From PubChem BioAssay
697 NFkB inh – inhibitors of PMA/ionomycin-induced NF-kB reporter, 697 cells, primary screen, B-cell NF-kB inhibitor project, cell-based, luminescence, uHTS; 697 B-cell NF-kB luciferase reporter, 16 h; inhibition, % at 4 µM; 330,000 compounds, 0.33% hits; AID 435022, 2010; in the data active = inhibition above about 35%
NR2E3 ag-1 – NR2E3 agonists in two-hybrid cells, primary screen, cell-based, luminescence, CHO-S, Gal4-NCOR/VP16-NR2E3; AID 602229, 2012; inhibition of corepressor binding, % at 3.98 µM; luciferase; Photoreceptor-specific nuclear receptor (Homo sapiens), Q9Y5X4; 360,000 compounds, 0.35% hits;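 active = inhibition above the mean of all tested compounds plus 3 SD, cut at about 70% in these data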;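 also: 0% = DMSO with NR2E3 transfected cells and 100% = cells lacking NR2E3 construct; higher means lower luciferase signal from less NR2E3 corepressor binding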
Target sequence (Q9Y5X4 whole entry, looked up, the tested form may be a part): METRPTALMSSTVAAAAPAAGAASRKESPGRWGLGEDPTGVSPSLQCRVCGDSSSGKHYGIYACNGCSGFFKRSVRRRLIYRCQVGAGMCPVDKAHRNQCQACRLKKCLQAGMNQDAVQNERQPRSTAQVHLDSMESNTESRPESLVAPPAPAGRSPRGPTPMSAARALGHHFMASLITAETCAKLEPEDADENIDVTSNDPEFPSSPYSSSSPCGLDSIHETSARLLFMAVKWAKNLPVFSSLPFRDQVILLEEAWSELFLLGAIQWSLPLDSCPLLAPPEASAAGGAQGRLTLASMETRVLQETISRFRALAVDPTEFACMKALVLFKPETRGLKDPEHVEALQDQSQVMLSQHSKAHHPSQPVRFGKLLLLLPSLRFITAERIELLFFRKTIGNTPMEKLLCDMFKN
MPTP inh – mitochondrial permeability transition pore inhibitors, primary screen, biochemical, isolated mouse mitochondria, absorbance; inhibition, % at 10 µM; 360,000 compounds, 1.4% hits; AID 602449, 2012; Ca2+ swelling absorbance, 30 min;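 active = inhibition of 50% or more, scaled per plate between neutral and stimulator controls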;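 also: 0% = DMSO wells given calcium and 100% = 1 mM EGTA wells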
aDG glyco up – activators of alpha-DG glycosylation, primary screen, uHTS, Pro5-aDG cells, AlphaScreen | alpha-DG glycosylation AlphaScreen (IIH6); 0% Pro5, 100% B10-LARGE cell signal | activation, % at 10 µM | 360,000 compounds, 0.22% hits;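 active = activation of at least 8% versus controls, or a plate z-score of at least 8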;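 also: Pro5 are CHO cells carrying HIG-tagged alpha-DG that lacks glycosylation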
NR2E3 ag-2 – inhibitors of NR2E3-RetCOR corepressor binding, primary screen, NR2E3 agonist project, biochemical, TR-FRET, GST-NR2E3, biotin-RetCOR; Photoreceptor-specific nuclear receptor (Homo sapiens), Q9Y5X4; 1536-well; inhibition of corepressor binding, % at 4.78 µM; 320,000 compounds, 0.12% hits; AID 2300, 2010;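 active = percent inhibition above the cutoff of mean plus 3 SD of all tested compounds, set per screening campaign, cut at about 20% in these data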;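 also: 0% = DMSO wells and 100% = biotin wells as full block of FRET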
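Material: NR2E3–RetCOR corepressor complex | Quantity: 1.35 nM GST-tagged NR2E3 final | Schedule: 5 h at 4 °C | Replication: Singlicate compound wells | Reagent: RetCOR corepressor, biotinylated, 7 nM | Controls: Biotin wells as high control, 0.6% DMSO wells as low control | Signal: TR-FRET, Eu(K)-anti-GST donor, streptavidin-D2 acceptor, ex 340, em 617/671 nm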
Jurkat NFkB inh – inhibitors of induced NF-kB luciferase reporter, primary screen, TCR NF-kB activation inhibitor project, cell-based, luminescence, uHTS | AID 435003, 2010 | Jurkat, PMA/ionomycin-induced NF-kB luciferase reporter | 330,000 compounds, 0.53% hits | inhibition, % at 4 µM; in the data active = inhibition above about 50%
Rh123 counter – fluorescence retest of MPTP screen hits in isolated mitochondria, single concentration; shares compounds with MPTP inh; inhibition, % at 10 µM; AID 624504, 2012; membrane potential, Rhodamine 123 fluorescence; 5,000 compounds, 78% hits; in the data active = inhibition above about 22%;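 also: 0% = DMSO vehicle and 100% = positive control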
MPTP abs DR – mitochondrial permeability transition pore inhibitors, dose response, biochemical, absorbance, uHTS hits. isolated mitochondria swelling. AID 651561, 2012. 780 compounds, 58% hits. IC50, µM. shares compounds with MPTP inh; in the data active = IC50 below about 20 µM
MPTP counter DR – fluorescent counter-screen in isolated mitochondria, dose response, counter-screen for MPTP inhibitor project, biochemical, fluorescence, uHTS hits. shares compounds with MPTP inh. isolated mitochondria counterscreen, fluorescence read-out. IC50, µM. 780 compounds, 49% hits; in the data active = IC50 below about 80 µM
Starred values were filed as active, the others as inactive; i = inactive; / = no result given. In the library only some 2.4% were active in any assay of this set; here they are far more common.

SMILES	697 NFkB inh	NR2E3 ag-1	MPTP inh	aDG glyco up	NR2E3 ag-2	Jurkat NFkB inh	Rh123 counter	others
Cc1ccc(NC(=O)CN(C)CC(=O)N(CC(C)C)c2c(N)n(CC(C)C)c(=O)[nH]c2=O)c(C)c1	13.4	-0.6	-1.2	0.0	1.7	4.0	/
CN(NC(=O)Nc1ccc(Cl)cc1)c1ncc(C(F)(F)F)cc1Cl	-10.1	-34.0	87.8*	0.0	2.0	3.6	91.3*
COCc1c(C#N)c(NCc2cc(OC)c(OC)c(OC)c2)nc(C)c1[N+](=O)[O-]	-42.3	7.3	75.4*	1.0	1.8	-2.6	33.7*
COc1ccc(NS(=O)(=O)NC(=O)c2cn(C)c3ccccc23)cc1	3.5	8.9	-1.0	0.0	-3.4	12.3	/
O=C(Nc1ccc(C(F)(F)F)cc1)c1ccc2nc[nH]c2c1	-17.2	-47.1	79.5*	0.0	-4.5	-14.6	92.7*
COc1ccccc1NS(=O)(=O)c1cccc(NC(=O)Nc2ccccc2)c1	10.9	13.7	82.0*	0.9	-1.0	-1.6	86.2*
Fc1ccc(NC(=S)SCc2ccc3c(c2)OCO3)cc1F	/	14.0	76.0*	0.0	/	/	94.4*
CCN(c1ccccc1)S(=O)(=O)c1cc(C(=O)Nc2ccc(Br)cc2)ccc1F	-58.3	5.5	96.7*	3.1	0.3	15.1	88.8*
Cc1ccc(/C=C/C(=O)Nc2ccc([N+](=O)[O-])cc2)o1	7.3	-43.8	88.8*	-0.2	1.9	-10.7	75.1*
Cc1nonc1NC(=O)CSc1nc(C2CCCCC2)nc2ccccc12	7.5	7.8	39.5	0.5	-1.6	-6.2	/
O=C(NCC1CC1)c1csc(COCCO)n1	/	-5.6	1.0	3.0	/	/	/
O=C1NC(=O)C(=Cc2ccc(Cl)c(Cl)c2)S1	/	41.5	73.3*	-0.1	/	/	92.1*
C/C(Cl)=C\Cn1c(NCCc2ccccc2)nc2c1c(=O)n(C)c(=O)n2C	-13.1	-1.1	53.9*	3.4	3.5	32.4	83.4*
Cc1ccccc1NC(=O)Nc1cc(-c2ccccc2)nn1C	0.2	-22.1	5.1	0.1	-2.0	-3.6	/
O=C(Nc1cccc(-c2cccc(F)c2)c1)C1CCN(C2CCC2)CC1	-5.1	-0.5	64.5*	3.1	0.8	0.5	-8.3	MPTP abs DR=7.74*;MPTP counter DR=58.3*
COc1ccccc1CNC(=O)c1cn(C)c2ccc(S(=O)(=O)N3CCCCC3)cc2c1=O	15.5	/	/	/	4.0	19.7	/
OC(CNCc1ccc(Cl)cc1)(c1ccccc1)c1ccc(F)cc1 (stereo unspecified)	2.9	-18.8	73.0*	-0.3	5.8	-3.1	12.9	MPTP abs DR=18.5*;MPTP counter DR=24.5*
O=C(NCc1ccc(F)cc1F)c1cc(COc2c(F)cccc2F)on1	17.3	-1.0	-0.8	0.2	-1.4	-16.6	/
COc1ccc(NC(=O)c2ccc(Br)o2)cc1	-43.0	-79.0	6.5	0.0	3.3	-63.7	/
O=C(CSc1ccc([N+](=O)[O-])cc1)Nc1cccc(S(=O)(=O)Nc2ccccc2F)c1	7.9	-6.6	87.1*	3.6	3.4	-11.9	67.8*
COc1ccc(-c2cc(=Nc3ccc(C)cc3)c3ccccc3o2)cc1	-26.2	-91.4	62.6*	-0.5	2.6	-0.5	12.0	MPTP abs DR=>100;MPTP counter DR=13.5*
CCOC(=O)C1=CCC2C(=O)N(CC)C(=O)C12 (stereo unspecified)	/	-14.8	1.0	-0.3	/	/	/
Cc1cc(C)nc(NC(=O)c2cccs2)c1	-28.2	-16.2	1.1	0.1	1.0	-13.5	/
COc1ccc(NC(=O)CSc2ncccc2C(=O)OC(C)C)cc1OC	0.4	35.8	70.8*	2.9	2.5	22.5	60.3*
O=S(=O)(NCCNc1ncc(C(F)(F)F)cc1Cl)C(F)(F)F	-24.1	17.6	81.0*	-0.2	0.0	-1.1	94.4*
SMILES	697 NFkB inh	NR2E3 ag-1	MPTP inh	aDG glyco up	NR2E3 ag-2	Jurkat NFkB inh	Rh123 counter	others
CCOC(=O)c1ccccc1NC(=O)C1CSC2(C)CCC(=O)N12 (stereo unspecified)	7.9	-20.6	0.3	-0.1	2.7	-12.9	/
CC(C)COCC(CN(Cc1ccccc1)c1ccccc1)N1CCCC1 (stereo unspecified)	-3.2	-3.1	92.2*	-0.5	-1.3	17.0	-4.9	MPTP abs DR=13.5*;MPTP counter DR=44.1*
O=C(Nc1ccccc1)Nc1ccc(-n2ccc(C(F)(F)F)n2)cc1	-97.7	31.3	79.2*	2.2	-0.7	-115.8	82.4*
Cc1ccc(-n2c(C)nc3oc4ccccc4c(=O)c3c2=O)cc1	-46.6	-110.6	0.8	-0.1	0.4	-84.9	/
CCCc1nc(SCC(=O)N2CCC(Cc3ccccc3)CC2)c2c(=O)n(C)c(=O)n(C)c2n1	11.2	8.5	52.5*	-0.3	3.0	-2.4	-6.9
Cc1oncc1C(=O)Nc1cccc(C#N)c1	-17.4	4.3	1.0	-0.5	-1.8	-14.0	/
COc1ccccc1OCCCCN1CCN(C(c2ccccc2)c2ccccc2)CC1	16.7	-15.3	82.5*	0.2	3.0	5.9	-6.8	MPTP abs DR=i;MPTP counter DR=65.2*
CC(=O)Oc1ccc(-c2cc3c(OC(C)=O)cc(OC(C)=O)cc3oc2=O)cc1	-8.4	-27.9	-0.3	0.2	1.0	-22.2	/
CC(=O)Nc1ccc(NC(=O)CSc2ccc(C(F)(F)F)cc2[N+](=O)[O-])cc1	8.0	-11.6	1.1	0.1	6.0	4.3	/
O=c1[nH]c(=O)n(-c2ccc(F)cc2)c2c1C(C(F)(F)F)(C(F)(F)F)N=C(c1ccc(F)cc1)N2	-46.6	-14.0	99.7*	0.8	-2.5	19.8	84.8*
Cc1ccc(NC(=S)NC(NC(=O)C(C)(C)C)C(Cl)(Cl)Cl)c(C)c1 (stereo unspecified)	5.6	4.4	57.3*	0.1	1.8	-9.6	64.1*
O=C1CCC/C(=N\NC(=O)c2ccc(NS(=O)(=O)c3ccc(Br)cc3)cc2)C1	-4.7	-30.0	1.9	-0.2	2.4	-16.1	/
Cc1ccccc1-c1cc(C(=O)NCc2cccc(Br)c2)n(CC2CC(c3cccnc3)=NO2)n1 (stereo unspecified)	-9.9	14.6	0.6	0.4	/	-15.2	/
CC[n+]1c(C)sc2c(C)cc(C)cc21	-11.0	-25.3	1.1	-0.3	-3.0	-13.8	/
